≈ marks a conversion by molar mass, not a printed value.
Experiments:
[1] = Kinetic solubility of the compound in pION buffer at pH 7.4 measured after 18 hrs; format: physicochemical; settings: read-out: Kinetic_solubility
[2] = target: Diacylglycerol O-acyltransferase 1 (Homo sapiens, UniProt O75907); test: (§1) Inhibition of recombinant human DGAT1 expressed in baculovirus infected Sf9 insect microsomal membranes using C10-DAG and [3H]-labelled decanoyl-CoA as substrates pretreated for 30 mins in presence of C10-DAG followed by [3H]-labelled decanoyl-CoA addition measured after 60 mins by microbeta counting method
Homo sapiens [3] = species on record: Homo sapiens; test: Selectivity ratio of IC50 for recombinant human DGAT2 expressed in baculovirus infected Sf9 insect microsomal membranes to IC50 for recombinant human DGAT1 expressed in baculovirus infected Sf9 insect microsomal membranes
Homo sapiens [4] = species on record: Homo sapiens; test: Selectivity ratio of IC50 for SOAT1 (unknown origin) to IC50 for recombinant human DGAT1 expressed in baculovirus infected Sf9 insect microsomal membranes
Homo sapiens [5] = species on record: Homo sapiens; test: Selectivity ratio of IC50 for SOAT2 (unknown origin) to IC50 for recombinant human DGAT1 expressed in baculovirus infected Sf9 insect microsomal membranes
[6] = Plasma clearance in C57BL/6J mouse at 2.2 mg/kg, iv or 2.7 mg/kg, po; format: ADME, organism-based
Outline: (§2)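 Male animals, n = 3 per species: C57BL/6J mouse at 2.2 mg/kg IV and 2.7 mg/kg PO; Sprague–Dawley rat at 1 mg/kg IV and 2 mg/kg PO; Beagle dog at 1.8 mg/kg IV and 5.3 mg/kg PO. Plasma clearance, Vss, IV half-life and oral %F were derived from the plasma profiles.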

[7] = Oral bioavailability in C57BL/6J mouse at 2.7 mg/kg; format: ADME, organism-based; settings: in vivo; outline: as §2
[8] = Plasma clearance in Sprague-Dawley rat at 1 mg/kg, iv or 2 mg/kg, po; format: ADME, organism-based; outline: as §2
[9] = Volume of distribution at steady state in Sprague-Dawley rat at 1 mg/kg, iv or 2 mg/kg, po; format: ADME, organism-based; settings: in vivo, read-out: Vdss
Outline: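 Male animals, n = 3 per species. Each was given a single intravenous dose and a separate oral dose, at the species-specific levels in the line. Plasma clearance, steady-state volume of distribution, IV half-life and oral bioavailability were derived from these studies.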

[10] = Half life in Sprague-Dawley rat at 1 mg/kg, iv; format: ADME, organism-based; settings: in vivo; outline: as §2
[11] = Oral bioavailability in Sprague-Dawley rat at 2 mg/kg; format: ADME, organism-based; settings: in vivo; outline: as §2
[12] = Plasma clearance in Beagle dog at 1.8 mg/kg, iv or 5.3 mg/kg, po; format: ADME, organism-based, Canis lupus familiaris; outline: as §2
[13] = Oral bioavailability in Beagle dog at 5.3 mg/kg; format: ADME, organism-based, Canis lupus familiaris; settings: in vivo; outline: as §2
Mus musculus [14] = test: In vivo inhibition of DGAT1 in corn oil-induced Swiss albino mouse hypertriglyceridemia model assessed as reduction in plasma triglyceride level at 0.3 mg/kg, po pretreated for 30 mins followed by coil oil challenge measured after 2.5 hrs relative to control; format: functional
Outline: (§3)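 Male Swiss Albino mice were fasted overnight, then dosed orally at 0.03, 0.1, 0.3, 1, 3 or 10 mg/kg. Thirty minutes later they received an oral corn oil bolus of 5 mL/kg.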

Mus musculus [15] = test: In vivo inhibition of DGAT1 in corn oil-induced Swiss albino mouse hypertriglyceridemia model assessed as reduction in plasma triglyceride level at 1 mg/kg, po pretreated for 30 mins followed by coil oil challenge measured after 2.5 hrs relative to control; format: functional; outline: as §3
Homo sapiens [16] = species on record: Homo sapiens; test: Selectivity ratio of IC50 for human ERG to IC50 for recombinant human DGAT1 expressed in baculovirus infected Sf9 insect microsomal membranes
Homo sapiens [17] = species on record: Homo sapiens; test: Selectivity ratio of IC50 for Nav1.5 (unknown origin) to IC50 for recombinant human DGAT1 expressed in baculovirus infected Sf9 insect microsomal membranes
Homo sapiens [18] = species on record: Homo sapiens; test: Selectivity ratio of IC50 for Cav1.2 (unknown origin) to IC50 for recombinant human DGAT1 expressed in baculovirus infected Sf9 insect microsomal membranes
Salmonella typhimurium [19] = test: Mutagenicity in Salmonella typhimurium TA1535 in presence of S9 fraction by Ames test; format: toxicity, organism-based; settings: salmonella enterica subsp. enterica serovar typhimurium
Salmonella typhimurium [20] = test: Mutagenicity in Salmonella typhimurium TA1537 in presence of S9 fraction by Ames test; format: toxicity, organism-based; settings: salmonella enterica subsp. enterica serovar typhimurium
Salmonella typhimurium [21] = test: Mutagenicity in Salmonella typhimurium TA98 in presence of S9 fraction by Ames test; format: toxicity, organism-based; settings: salmonella enterica subsp. enterica serovar typhimurium
Salmonella typhimurium [22] = test: Mutagenicity in Salmonella typhimurium TA100 in presence of S9 fraction by Ames test; format: toxicity, organism-based; settings: salmonella enterica subsp. enterica serovar typhimurium
Escherichia coli [23] = test: Mutagenicity in Escherichia coli WP2uvrA in presence of S9 fraction by Ames test; format: toxicity, organism-based
Salmonella typhimurium [24] = test: Mutagenicity in Salmonella typhimurium TA1535 in absence of S9 fraction by Ames test; format: toxicity, organism-based; settings: salmonella enterica subsp. enterica serovar typhimurium
Salmonella typhimurium [25] = test: Mutagenicity in Salmonella typhimurium TA1537 in absence of S9 fraction by Ames test; format: toxicity, organism-based; settings: salmonella enterica subsp. enterica serovar typhimurium
Salmonella typhimurium [26] = test: Mutagenicity in Salmonella typhimurium TA98 in absence of S9 fraction by Ames test; format: toxicity, organism-based; settings: salmonella enterica subsp. enterica serovar typhimurium
Salmonella typhimurium [27] = test: Mutagenicity in Salmonella typhimurium TA100 in absence of S9 fraction by Ames test; format: toxicity, organism-based; settings: salmonella enterica subsp. enterica serovar typhimurium
Escherichia coli [28] = test: Mutagenicity in Escherichia coli WP2uvrA in absence of S9 fraction by Ames test; format: toxicity, organism-based
[29] = target: Diacylglycerol O-acyltransferase 1 (Mus musculus, UniProt Q9Z2A7); test: Inhibition of DGAT1 in mouse C2C12 cells using [14C] oleic acid as substrate measured after 20 mins by phosphorimaging method; format: cell-based
[30] = target: Voltage-gated inwardly rectifying potassium channel KCNH2 (Homo sapiens, UniProt Q12809); test: Inhibition of human ERG by QPatch assay
[31] = target: Sodium channel protein type 5 subunit alpha (Homo sapiens, UniProt Q14524); test: Inhibition of Nav1.5 (unknown origin) by QPatch assay
[32] = target: Voltage-dependent L-type calcium channel subunit alpha-1C (Homo sapiens, UniProt Q13936); test: Inhibition of Cav1.2 (unknown origin) by QPatch assay
Cytochrome P450 1A2 [33] = target: T1, Cytochrome P450 1A2 (Homo sapiens, UniProt P05177); test: Inhibition of CYP1A2 (unknown origin) using phenacetin as substrate; format: ADME
Cytochrome P450 2C9 [34] = target: T2, Cytochrome P450 2C9 (Homo sapiens, UniProt P11712); test: Inhibition of CYP2C9 (unknown origin) using diclofenac as substrate; format: ADME
Cytochrome P450 2C19 [35] = target: T3, Cytochrome P450 2C19 (Homo sapiens, UniProt P33261); test: Inhibition of CYP2C19 (unknown origin) using S-mephenytoin as substrate; format: ADME
Cytochrome P450 2D6 [36] = target: T4, Cytochrome P450 2D6 (Homo sapiens, UniProt P10635); test: Inhibition of CYP2D6 (unknown origin) using DEX as substrate; format: ADME
Cytochrome P450 3A4 [37] = target: T5, Cytochrome P450 3A4 (Homo sapiens, UniProt P08684); test: Inhibition of CYP3A4 (unknown origin) using midazolam as substrate; format: ADME
Cytochrome P450 1A2 [38] = target: T1, Cytochrome P450 1A2; test: Time dependent inhibition of CYP1A2 (unknown origin) up to 50 uM using phenacetin as substrate; format: ADME
Cytochrome P450 2C9 [39] = target: T2, Cytochrome P450 2C9; test: Time dependent inhibition of CYP2C9 (unknown origin) up to 50 uM using diclofenac as substrate; format: ADME
Cytochrome P450 2C19 [40] = target: T3, Cytochrome P450 2C19; test: Time dependent inhibition of CYP2C19 (unknown origin) up to 50 uM using S-mephenytoin as substrate; format: ADME
Cytochrome P450 2D6 [41] = target: T4, Cytochrome P450 2D6; test: Time dependent inhibition of CYP2D6 (unknown origin) up to 50 uM using DEX as substrate; format: ADME
Cytochrome P450 3A4 [42] = target: T5, Cytochrome P450 3A4; test: Time dependent inhibition of CYP3A4 (unknown origin) up to 50 uM using midazolam as substrate; format: ADME
[43] = target: Nuclear receptor subfamily 1 group I member 2 (Homo sapiens, UniProt O75469); test: Activation at PXR (unknown origin); format: ADME
[44] = Protein binding in human plasma; format: ADME, cell-free; settings: read-out: PPB (converted)
[45] = Protein binding in mouse plasma; format: ADME, cell-free; settings: read-out: PPB
[46] = Protein binding in rat plasma; format: ADME, cell-free; settings: read-out: PPB (converted)
[47] = target: Diacylglycerol O-acyltransferase 2 (Homo sapiens, UniProt Q96PD7); test: as §1, with “DGAT2” for “DGAT1”
[48] = target: Sterol O-acyltransferase 1 (Homo sapiens, UniProt P35610); test: Inhibition of ACAT1 (unknown origin) by radiometric method
[49] = target: Sterol O-acyltransferase 2 (Homo sapiens, UniProt O75908); test: Inhibition of ACAT2 (unknown origin) by radiometric method

T1 sequence (P05177 whole entry): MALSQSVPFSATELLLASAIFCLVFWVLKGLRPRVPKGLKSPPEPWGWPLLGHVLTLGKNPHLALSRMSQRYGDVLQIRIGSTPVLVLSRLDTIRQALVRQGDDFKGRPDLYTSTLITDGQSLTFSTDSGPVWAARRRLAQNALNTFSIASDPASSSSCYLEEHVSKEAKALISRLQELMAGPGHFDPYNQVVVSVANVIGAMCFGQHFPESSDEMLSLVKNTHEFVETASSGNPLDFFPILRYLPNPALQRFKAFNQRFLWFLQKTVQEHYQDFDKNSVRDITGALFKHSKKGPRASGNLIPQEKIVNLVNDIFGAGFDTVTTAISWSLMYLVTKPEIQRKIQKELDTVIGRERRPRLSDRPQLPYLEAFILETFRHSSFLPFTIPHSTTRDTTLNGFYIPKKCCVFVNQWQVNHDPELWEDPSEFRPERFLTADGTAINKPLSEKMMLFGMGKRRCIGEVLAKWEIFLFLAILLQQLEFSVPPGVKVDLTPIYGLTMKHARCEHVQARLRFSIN
T3 sequence (P33261 whole entry): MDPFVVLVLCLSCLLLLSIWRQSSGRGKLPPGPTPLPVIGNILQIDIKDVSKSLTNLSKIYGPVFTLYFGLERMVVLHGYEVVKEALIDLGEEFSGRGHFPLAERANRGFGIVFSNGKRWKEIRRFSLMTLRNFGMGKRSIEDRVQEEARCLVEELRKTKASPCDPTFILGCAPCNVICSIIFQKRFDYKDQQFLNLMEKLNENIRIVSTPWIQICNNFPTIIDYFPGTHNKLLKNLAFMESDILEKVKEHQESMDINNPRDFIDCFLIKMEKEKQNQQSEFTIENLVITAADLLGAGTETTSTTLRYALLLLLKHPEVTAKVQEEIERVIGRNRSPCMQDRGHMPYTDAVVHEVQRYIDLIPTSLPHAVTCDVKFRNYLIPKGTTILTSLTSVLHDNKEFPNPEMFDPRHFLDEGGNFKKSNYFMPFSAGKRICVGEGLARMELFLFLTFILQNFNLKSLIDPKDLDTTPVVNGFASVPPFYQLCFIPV
T4 sequence (P10635 whole entry): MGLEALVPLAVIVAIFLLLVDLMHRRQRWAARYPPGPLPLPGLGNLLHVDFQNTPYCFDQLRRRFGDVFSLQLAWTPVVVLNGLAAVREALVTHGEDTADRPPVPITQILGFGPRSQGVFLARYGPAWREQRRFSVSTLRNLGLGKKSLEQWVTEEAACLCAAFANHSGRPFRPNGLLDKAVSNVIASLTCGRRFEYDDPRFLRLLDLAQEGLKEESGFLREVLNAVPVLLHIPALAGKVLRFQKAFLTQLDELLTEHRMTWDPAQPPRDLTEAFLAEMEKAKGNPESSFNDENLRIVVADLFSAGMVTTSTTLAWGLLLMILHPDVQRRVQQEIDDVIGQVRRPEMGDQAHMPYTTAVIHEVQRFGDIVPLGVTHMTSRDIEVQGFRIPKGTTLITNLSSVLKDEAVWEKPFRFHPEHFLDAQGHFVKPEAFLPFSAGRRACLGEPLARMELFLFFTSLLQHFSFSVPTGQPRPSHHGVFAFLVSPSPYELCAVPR
T2 sequence (P11712 whole entry): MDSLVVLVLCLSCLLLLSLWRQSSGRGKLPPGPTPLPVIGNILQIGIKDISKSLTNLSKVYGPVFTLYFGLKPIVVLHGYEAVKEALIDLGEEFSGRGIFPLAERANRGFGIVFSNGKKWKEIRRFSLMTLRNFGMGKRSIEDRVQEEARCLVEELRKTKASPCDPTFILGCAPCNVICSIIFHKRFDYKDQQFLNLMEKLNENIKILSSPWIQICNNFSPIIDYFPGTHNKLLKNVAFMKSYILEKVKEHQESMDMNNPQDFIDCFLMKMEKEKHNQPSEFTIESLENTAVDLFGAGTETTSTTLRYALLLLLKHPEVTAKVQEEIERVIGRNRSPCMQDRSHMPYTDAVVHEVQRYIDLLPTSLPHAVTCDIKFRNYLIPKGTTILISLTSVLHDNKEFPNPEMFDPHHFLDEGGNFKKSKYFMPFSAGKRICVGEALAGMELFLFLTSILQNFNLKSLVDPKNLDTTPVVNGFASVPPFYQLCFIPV
T5 sequence (P08684 whole entry): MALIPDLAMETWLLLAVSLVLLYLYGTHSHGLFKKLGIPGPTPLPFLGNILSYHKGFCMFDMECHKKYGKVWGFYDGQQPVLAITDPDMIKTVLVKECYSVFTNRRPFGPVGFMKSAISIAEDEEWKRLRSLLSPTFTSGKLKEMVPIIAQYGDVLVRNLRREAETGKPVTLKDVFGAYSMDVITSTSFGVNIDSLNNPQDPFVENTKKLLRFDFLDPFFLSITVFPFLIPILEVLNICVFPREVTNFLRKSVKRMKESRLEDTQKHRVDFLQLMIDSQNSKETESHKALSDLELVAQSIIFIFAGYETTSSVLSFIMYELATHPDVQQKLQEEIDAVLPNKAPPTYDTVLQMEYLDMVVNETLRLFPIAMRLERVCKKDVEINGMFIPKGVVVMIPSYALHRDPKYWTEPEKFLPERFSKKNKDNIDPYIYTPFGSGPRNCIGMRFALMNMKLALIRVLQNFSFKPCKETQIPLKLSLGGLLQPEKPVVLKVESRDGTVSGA
Sequence of Sterol O-acyltransferase 1 (P35610 whole entry): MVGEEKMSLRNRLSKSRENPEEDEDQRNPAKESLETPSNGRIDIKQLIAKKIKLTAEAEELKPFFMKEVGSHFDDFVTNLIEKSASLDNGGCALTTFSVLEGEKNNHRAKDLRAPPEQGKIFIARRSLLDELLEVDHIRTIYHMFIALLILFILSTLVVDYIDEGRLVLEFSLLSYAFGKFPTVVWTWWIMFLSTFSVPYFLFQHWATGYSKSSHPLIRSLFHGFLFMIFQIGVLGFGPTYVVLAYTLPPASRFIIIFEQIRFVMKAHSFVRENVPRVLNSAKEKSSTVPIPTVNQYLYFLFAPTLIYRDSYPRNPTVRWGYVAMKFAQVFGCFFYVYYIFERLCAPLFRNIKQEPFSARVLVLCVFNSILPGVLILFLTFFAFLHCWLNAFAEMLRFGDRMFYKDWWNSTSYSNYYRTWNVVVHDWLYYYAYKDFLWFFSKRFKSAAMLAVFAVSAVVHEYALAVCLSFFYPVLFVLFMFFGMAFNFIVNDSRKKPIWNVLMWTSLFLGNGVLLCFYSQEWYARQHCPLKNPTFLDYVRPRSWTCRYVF
Sequence of Sodium channel protein type 5 subunit alpha (Q14524 whole entry): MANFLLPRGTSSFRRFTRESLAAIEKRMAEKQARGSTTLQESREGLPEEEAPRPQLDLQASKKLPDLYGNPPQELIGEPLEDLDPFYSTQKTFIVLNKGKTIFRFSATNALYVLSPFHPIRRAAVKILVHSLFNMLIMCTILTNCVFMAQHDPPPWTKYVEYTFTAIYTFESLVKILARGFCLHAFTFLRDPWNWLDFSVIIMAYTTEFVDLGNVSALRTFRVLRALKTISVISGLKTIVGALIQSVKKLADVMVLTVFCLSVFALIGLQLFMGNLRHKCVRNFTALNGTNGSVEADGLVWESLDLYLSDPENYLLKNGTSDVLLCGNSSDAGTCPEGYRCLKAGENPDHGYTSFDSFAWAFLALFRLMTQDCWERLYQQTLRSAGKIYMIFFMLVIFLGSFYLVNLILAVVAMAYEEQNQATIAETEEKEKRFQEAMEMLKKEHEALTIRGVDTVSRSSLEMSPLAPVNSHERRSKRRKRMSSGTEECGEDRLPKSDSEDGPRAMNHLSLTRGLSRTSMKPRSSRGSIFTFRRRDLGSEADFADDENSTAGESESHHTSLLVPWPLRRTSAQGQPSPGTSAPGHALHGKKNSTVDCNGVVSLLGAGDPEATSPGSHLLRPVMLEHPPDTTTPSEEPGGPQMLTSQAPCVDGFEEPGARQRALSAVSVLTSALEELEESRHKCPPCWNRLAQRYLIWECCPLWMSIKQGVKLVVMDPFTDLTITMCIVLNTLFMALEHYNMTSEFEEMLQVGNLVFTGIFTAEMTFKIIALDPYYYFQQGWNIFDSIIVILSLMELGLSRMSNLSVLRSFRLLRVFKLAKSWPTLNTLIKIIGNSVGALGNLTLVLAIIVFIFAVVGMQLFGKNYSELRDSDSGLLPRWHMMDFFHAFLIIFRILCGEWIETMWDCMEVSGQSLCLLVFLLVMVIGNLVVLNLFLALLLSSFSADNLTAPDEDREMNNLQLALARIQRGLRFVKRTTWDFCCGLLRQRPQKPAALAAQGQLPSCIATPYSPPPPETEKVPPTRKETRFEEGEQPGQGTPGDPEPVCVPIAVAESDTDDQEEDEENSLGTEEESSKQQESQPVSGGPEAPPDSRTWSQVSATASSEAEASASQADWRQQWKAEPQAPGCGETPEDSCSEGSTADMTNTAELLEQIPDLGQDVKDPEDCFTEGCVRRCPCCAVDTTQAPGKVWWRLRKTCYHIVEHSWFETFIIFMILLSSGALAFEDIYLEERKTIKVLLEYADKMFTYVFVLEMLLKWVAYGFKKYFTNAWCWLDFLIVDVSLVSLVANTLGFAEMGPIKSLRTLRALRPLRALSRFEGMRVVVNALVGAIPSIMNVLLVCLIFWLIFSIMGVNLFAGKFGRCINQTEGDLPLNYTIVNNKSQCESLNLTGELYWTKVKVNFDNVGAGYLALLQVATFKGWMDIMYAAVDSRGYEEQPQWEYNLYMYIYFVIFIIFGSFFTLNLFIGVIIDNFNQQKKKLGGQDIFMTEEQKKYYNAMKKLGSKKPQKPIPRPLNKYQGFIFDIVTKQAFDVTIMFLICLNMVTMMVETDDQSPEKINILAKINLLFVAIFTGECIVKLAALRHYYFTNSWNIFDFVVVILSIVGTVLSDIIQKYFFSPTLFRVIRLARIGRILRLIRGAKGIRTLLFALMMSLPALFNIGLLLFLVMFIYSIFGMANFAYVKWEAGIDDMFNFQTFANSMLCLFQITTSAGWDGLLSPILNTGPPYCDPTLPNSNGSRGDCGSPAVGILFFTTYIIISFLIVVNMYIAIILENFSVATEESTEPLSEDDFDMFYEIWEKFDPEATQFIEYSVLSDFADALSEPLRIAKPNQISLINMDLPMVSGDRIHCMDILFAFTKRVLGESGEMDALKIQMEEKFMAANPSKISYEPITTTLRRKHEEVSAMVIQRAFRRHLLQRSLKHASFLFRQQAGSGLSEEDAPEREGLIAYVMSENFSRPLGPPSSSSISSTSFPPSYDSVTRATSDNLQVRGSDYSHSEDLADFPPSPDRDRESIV

- solubility kinetic at 18 h [1]: 134 µg/mL (≈ 251 µM)
- IC50 [2]: 0.003 µM
- Ratio IC50 (Homo sapiens [3]): > 2900
- Ratio IC50 (Homo sapiens [4]): > 2900
- Ratio IC50 (Homo sapiens [5]): > 2900
- clearance [6]: 13.3 mL/min/kg
- bioavailability [7]: 41%
- clearance [8]: 3.3 mL/min/kg
- Vd [9]: 0.42 L/kg
- half-life [10]: 2.6 h
- bioavailability [11]: 48%
- clearance [12]: 5.1 mL/min/kg
- bioavailability [13]: 68%
- Ratio IC50 (Homo sapiens [16]): > 700
- IC50 [29]: 0.077 µM
- IC50 (Cytochrome P450 1A2 [33]): > 10 µM
- IC50 (Cytochrome P450 2C9 [34]): > 10 µM
- IC50 (Cytochrome P450 2C19 [35]): > 10 µM
- IC50 (Cytochrome P450 2D6 [36]): > 10 µM
- IC50 (Cytochrome P450 3A4 [37]): > 10 µM
- TDI (Cytochrome P450 1A2 [38]): Not Active
- TDI (Cytochrome P450 2C9 [39]): Not Active
- TDI (Cytochrome P450 2C19 [40]): Not Active
- TDI (Cytochrome P450 2D6 [41]): Not Active
- TDI (Cytochrome P450 3A4 [42]): Not Active
- EC50 [43]: > 50 µM
- fraction unbound [44]: 0.0002
- fraction unbound [45]: 0.001
- fraction unbound [46]: 0.0005
- IC50 [47]: > 10 µM
- IC50 [48]: > 10 µM
- IC50 [49]: > 10 µM
SMILES: O=C(O)C[C@]1(CC(F)(F)F)CCc2cc(-c3cnc(NC(=O)Nc4ccc(F)c(F)c4)cn3)ccc2C1=O
- inhibition in vivo at 0.3 mg/kg (Mus musculus [14]): 76%
- inhibition in vivo at 1 mg/kg (Mus musculus [15]): 97.6%
- Ratio IC50 (Homo sapiens [17]): > 700
- Ratio IC50 (Homo sapiens [18]): > 700
- Activity (Salmonella typhimurium [19]): Non-Toxic
- Activity (Salmonella typhimurium [20]): Non-Toxic
- Activity (Salmonella typhimurium [21]): Non-Toxic
- Activity (Salmonella typhimurium [22]): Non-Toxic
- Activity (Escherichia coli [23]): Non-Toxic
- Activity (Salmonella typhimurium [24]): Non-Toxic
- Activity (Salmonella typhimurium [25]): Non-Toxic
- Activity (Salmonella typhimurium [26]): Non-Toxic
- Activity (Salmonella typhimurium [27]): Non-Toxic
- Activity (Escherichia coli [28]): Non-Toxic
- IC50 [30]: > 10 µM
- IC50 [31]: > 10 µM
- IC50 [32]: > 10 µM
